MPTP block: permeability transition pore inhibition; hit rate 1.4% among 360,000; AID 602449; inhibition, % at 10 µM; isolated mouse mitochondria, Ca2+ swelling absorbance, 30 min;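 active = inhibition of 50% or more, scaled per plate between neutral and stimulator controls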;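 also: 0% = DMSO wells given calcium and 100% = 1 mM EGTA wells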
ATG4B inh: ATG4B (human) cysteine protease inhibition; inhibition, % at 8.33 µM; ATG4B cleavage of LC3-PLA2, NBD-HPC fluorescence, 1 h; Q9Y4P1; hit rate 0.51% among 340,000; in the data active = inhibition above about 40%
Target sequence (Q9Y4P1 whole entry, looked up): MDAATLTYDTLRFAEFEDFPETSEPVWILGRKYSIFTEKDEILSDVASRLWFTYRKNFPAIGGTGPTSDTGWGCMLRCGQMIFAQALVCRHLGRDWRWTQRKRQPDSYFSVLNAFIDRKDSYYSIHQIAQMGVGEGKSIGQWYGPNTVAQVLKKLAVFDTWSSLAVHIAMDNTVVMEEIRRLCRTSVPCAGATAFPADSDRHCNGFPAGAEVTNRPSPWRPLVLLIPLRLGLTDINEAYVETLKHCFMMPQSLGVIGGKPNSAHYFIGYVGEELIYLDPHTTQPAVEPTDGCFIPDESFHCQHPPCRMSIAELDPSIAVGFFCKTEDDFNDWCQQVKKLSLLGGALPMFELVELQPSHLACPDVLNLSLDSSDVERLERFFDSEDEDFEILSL
SMARCA2 act: increases SMARCA2 function in MMTV reporter cells; MG213 cells, MMTV-luciferase reporter, dexamethasone, overnight; activation, % at 9.1 µM; hit rate 1% among 370,000; in the data active = activation above about 7.8%;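 also: 0% = vehicle wells and 100% = reference activator wells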
MC4R ag barr: agonists of human melanocortin 4 receptor (MC4R) beta-arrestin; P32245; U2OS MC4R beta-arrestin complementation, luminescence; percent of melanotan II response, DMSO zero; activation, % at 8.9 µM; hit rate 0.98% among 360,000;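 active = activation above a per-plate cutoff, the mean activation of sample wells on that plate plus 3 SD, cut at about 8% in these data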
Target sequence (P32245 whole entry, looked up): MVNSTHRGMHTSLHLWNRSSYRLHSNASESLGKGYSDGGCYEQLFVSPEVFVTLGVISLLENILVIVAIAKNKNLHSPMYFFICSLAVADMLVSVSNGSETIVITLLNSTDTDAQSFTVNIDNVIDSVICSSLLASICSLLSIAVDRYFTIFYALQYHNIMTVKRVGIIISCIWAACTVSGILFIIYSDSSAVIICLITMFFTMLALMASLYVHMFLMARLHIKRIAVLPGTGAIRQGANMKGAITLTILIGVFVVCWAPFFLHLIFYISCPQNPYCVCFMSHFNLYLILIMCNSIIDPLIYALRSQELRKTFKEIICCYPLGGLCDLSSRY
MC4R antagonist: human MC4R antagonism in cAMP assay | MC4R-expressing cells, MTII-stimulated cAMP, LANCE TR-FRET | inhibition, % at 6.5 µM | AID 540295 | P32245 | hit rate 0.48% among 360,000;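 active = inhibition above its plate's cutoff, the mean of tested wells on that plate plus 3 SD, cut at about 29% in these data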;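 also: 0% = Melanotan II alone and 100% = Melanotan II plus saturating MCL0020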
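System: U2OS cells stably expressing human melanocortin 4 receptor (MC4R). Reagent: Melanotan II challenge after compound preincubation. Doses: 6.5 µM. Times: 30-min compound, 1-h challenge, 1-h detection, room temperature. Measured by: TR-FRET with Eu-cAMP and labeled anti-cAMP, 671 nm. Replicates: singlicate.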
MPTP counter: Rhodamine 123 counter-screen of mitochondrial pore hits | hit rate 78% among 5,000 | shares compounds with MPTP block | isolated mitochondria, membrane potential, Rhodamine 123 fluorescence | inhibition, % at 10 µM | AID 624504; in the data active = inhibition above about 22%;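 also: 0% = DMSO vehicle and 100% = positive control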
MPTP swell DR: dose response confirmation of mitochondrial permeability transition pore inhibitors. IC50, µM. shares compounds with MPTP block. hit rate 58% among 780. isolated mitochondria swelling, absorbance; in the data active = IC50 below about 20 µM
MPTP cs DR: MPTP inhibitor counter-screen activity, dose response | hit rate 49% among 780 | shares compounds with MPTP block | isolated mitochondria counterscreen, fluorescence read-out | IC50, µM; in the data active = IC50 below about 80 µM
Active calls of the source: *; i = inactive; / = no result given. Sampled rows, rich in hits. Any-hit rate of the full collection: about 4.1%.

SMILES | MPTP block | ATG4B inh | SMARCA2 act | MC4R ag barr | MC4R antagonist | MPTP counter | others
O=C(Nc1ccc(Cl)c(Cl)c1)C1CCCN1S(=O)(=O)c1cccc2cccnc12 (centres undefined) | / | / | -8.1 | / | / | /
CC(=O)c1cccc(NC(=S)NC2CCCCCCC2)c1 | 50.3* | 7.0 | -0.2 | -3.4 | -7.5 | 99.2*
CCOC(=O)c1nc(NNC(=O)c2ccc([N+](=O)[O-])cc2)sc1C | 78.3* | -0.6 | -2.2 | -4.4 | 3.0 | 67.4*
O=C(CSc1nnc(-c2ccccc2)n1-c1ccccc1)NN=C/C=C\c1ccccc1[N+](=O)[O-] | / | / | -6.6 | / | / | /
COC(=O)[C@]12C[C@H](CC(=O)N3CCOCC3)C(=O)N(Cc3ccco3)C1=C[C@H](C(C)(C)C)O[C@@H]2C | / | / | 2.1 | / | / | /
O=C(NNC(=O)c1ccc2ccccc2c1)c1cccc(Br)c1 | 0.2 | 0.0 | -2.2 | -0.2 | -1.9 | /
O=S(=O)(c1cccc(Br)c1)N1CCN(c2ncnc3scc(-c4ccccc4)c23)CC1 | -1.9 | -1.4 | -0.8 | -4.1 | 8.0 | /
COc1cccc(CNC(=O)[C@H]2CCCN2C(=O)[C@H]2CCCN2C(=O)N2CCCCC2)c1 | / | / | -1.0 | / | / | /
O=C(Nc1cc(Br)c(O)c(Br)c1)c1cccc(NC(=O)c2ccco2)c1 | 1.4 | -10.4 | 0.8 | -2.2 | 7.3 | /
CC(=O)c1cccc(NC(=S)NCCc2ccc(Cl)cc2)c1 | 82.8* | 15.8 | -4.0 | -0.1 | 2.6 | 100.1*
Cc1ccc(-c2csc(N3CCC(NS(=O)(=O)c4ccc5c(c4)OCCO5)CC3)n2)cc1 | 95.1* | -14.0 | -5.6 | 1.1 | 0.8 | 95.3*
Cc1noc(C)c1S(=O)(=O)N(C)C[C@@H]1OCc2cnnn2CCCC(=O)N([C@@H](C)CO)C[C@@H]1C | / | / | 2.5 | / | / | /
CCc1ccc(S(=O)(=O)c2nnn3c2nc(NCCNC(C)=O)c2ccccc23)cc1 | 64.9* | -18.5 | 0.5 | 3.0 | -24.9 | 43.1*
C[C@@H]1CCCCO[C@@H](CN(C)Cc2ccc(C(=O)O)cc2)[C@@H](C)CN([C@H](C)CO)C(=O)c2cc(NS(C)(=O)=O)ccc2O1 | / | / | -2.3 | / | / | /
CCOc1cc(S(=O)(=O)NCc2ccncc2)ccc1Cl | 100.3* | 1.3 | -7.8 | -0.7 | 17.9 | 100.9*
Cc1cc(C)cc(NC(=O)C2(c3ccccc3)CC2(Cl)Cl)c1 (centres undefined) | 70.7* | 0.6 | -1.6 | 0.0 | 10.5 | 75.8*
O=C(NNC(=S)Nc1cccc(Cl)c1)c1ccccc1OC(F)F | 86.5* | 12.9 | -1.2 | -1.8 | 0.1 | 90.0*
CC(C)C[C@H](N)c1cn([C@@H](Cc2cc3ccccc3[nH]2)C(=O)N2CCNCC2)nn1 | 92.1* | 0.1 | 0.9 | 3.6 | -0.3 | -11.6 | MPTP swell DR=4.87*;MPTP cs DR=>80
Cc1cccc(NC(=O)Cn2cc(C(=O)C3CC3)c3ccccc32)c1C | 56.5* | 4.4 | -0.9 | 0.5 | 3.1 | 51.2*
O=C(Nc1cc(Cl)cc(Cl)c1)C(c1ccccc1)N1CCCCC1 (centres undefined) | 83.1* | -2.5 | -2.0 | 6.8 | -2.3 | 97.5*
Nc1c2c(nc3sc4c(c13)CCCCC4)CCCCC2 | 77.8* | 1.1 | 3.0 | 0.1 | 1.8 | 92.6*
O=C(Nc1cccnc1)Nc1ccc(Br)cc1Cl | 57.6* | 2.2 | -3.2 | -0.2 | -2.8 | 80.4*
O=C1S/C(=C\c2ccc(O)c([N+](=O)[O-])c2)C(=O)N1c1ccccc1Cl | 59.0* | 9.0 | -2.8 | -2.5 | 1.5 | 71.5*
COc1ccccc1/C=C/C(=O)c1cc(Br)ccc1OC(=O)c1ccco1 | 57.0* | 3.2 | 0.3 | -2.7 | -0.3 | -9.4
Cc1cccc(C(=O)NCC(=O)NCCCSc2ccccc2)c1 | -1.2 | -3.4 | -0.8 | -2.0 | 8.4 | /
SMILES | MPTP block | ATG4B inh | SMARCA2 act | MC4R ag barr | MC4R antagonist | MPTP counter | others
CCOc1ccc(-n2c(SCC(=O)c3ccc4ccccc4c3)nnc2-c2cccc(Cl)c2)cc1 | / | / | 2.1 | / | / | /
Cc1ccccc1NC(=S)NCc1cccs1 | -0.5 | 2.5 | 1.4 | -1.7 | -2.0 | /
C=CC[n+]1c(-c2ccc(OC)cc2)csc1NNC(=O)Nc1ccccc1 | 71.2* | -20.5 | -1.4 | 1.2 | 6.9 | 59.2*
CC(C)Sc1ncnc2c1oc1ccccc12 | 2.9 | 0.0 | -0.4 | -0.1 | 3.3 | /
COC(=O)[C@]12C[C@H](CC(=O)N3CCN(C(=O)C4CC4)CC3)C(=O)N(Cc3ccc4c(c3)OCO4)C1=C[C@H](C(C)C)O[C@@H]2C1CC1 | / | / | -0.9 | / | / | /
CC1(C)CC(=O)C2=C(C1)NC1=C(C(=O)c3ccccc31)C2c1ccc(Cl)cc1 (centres undefined) | 98.5* | -0.4 | -5.4 | -2.6 | 17.1 | 51.9*
CCN1CCN(CC(=O)n2c3c(c4ccccc42)CC(C)CC3)CC1 (centres undefined) | 77.7* | 8.7 | -0.6 | 0.5 | 3.2 | -13.0 | MPTP swell DR=8.65*;MPTP cs DR=>80
O=S(=O)(CC1NCc2ccccc21)NCCc1ccccc1 (centres undefined) | / | / | 0.7 | / | / | /
c1csc(CNc2ncnc3sccc23)c1 | 89.9* | 6.6 | -4.9 | 1.5 | 2.2 | 73.1*
COC(=O)C1=C(C)N(Cc2ccccc2C(F)(F)F)C(=NCc2ccccc2)NC1c1ccc(Cl)cc1 (centres undefined) | / | / | -3.4 | / | / | /
O=C(Nc1ccc(F)cc1)C(c1ccnc2ccccc12)N1CCN(c2cccc(C(F)(F)F)n2)CC1 (centres undefined) | 2.4 | / | -2.2 | / | / | /
Oc1ccccc1-c1n[nH]c(-c2ccccc2O)n1 | 86.9* | -0.5 | -4.0 | 1.9 | -2.8 | 84.5*
C/C(=C\c1ccccc1)C(=O)Nc1nc2ccc([N+](=O)[O-])cc2s1 | 53.4* | 31.9 | -1.1 | 1.4 | 7.7 | 65.6*
O=C1c2ccccc2/C(=C\c2ccc(O[C@@H]3CCCCO3)cc2)N1c1ccccc1 | / | / | 2.8 | / | / | /
CCN(c1ccccc1)S(=O)(=O)c1cc(NC(=O)Nc2ccccc2C#N)ccc1Cl | 96.3* | -12.5 | -1.6 | 0.3 | 7.7 | 94.9*
Oc1ccc(Cl)cc1-c1cc(-c2ccccc2Cl)[nH]n1 | 61.3* | 34.6 | -1.4 | 3.2 | -0.9 | 66.5*
Cc1cccc(N2C(=O)C(O)=C(C(=O)c3cccs3)C2c2ccc(Cl)cc2)n1 (centres undefined) | 4.5 | -3.6 | -1.7 | -1.2 | 5.9 | /
C=CCN1C(c2ccccc2)=CS/C1=C(\C#N)c1nnc2n1CCCCC2 | -1.0 | 8.2 | -2.2 | 0.1 | 5.0 | /
COc1ccc(COC(=O)c2cccc(S(=O)(=O)N3CCN(C(C)=O)CC3)c2)cc1F | 55.7* | -5.5 | -3.2 | -0.2 | 8.6 | 45.3*
CCN1CCN(Cc2ccc(NC(=O)c3cccc(-c4ccc5nc(NC(=O)C6CC6)sc5n4)c3)cc2C(F)(F)F)CC1 | / | / | 1.5 | / | / | /
O=S1(=O)c2ccc(N3CCCC3)cc2Oc2ccccc2CN1Cc1cn(Cc2ccc(F)cc2)nn1 | / | / | -1.6 | / | / | /
O=C(Nc1ccc(Cl)c(Cl)c1)Nc1nccs1 | 87.2* | 1.2 | -4.6 | -1.5 | -24.9 | 68.3*
O=C(N[C@H](C(=O)N1CCC[C@H]1C(=O)NC1CCCC1)C1CCCCC1)c1ccco1 | / | / | -1.3 | / | / | /

Screens from PubChem BioAssay.
